Rows were chosen to be rich in hits. Some 3.4% of all compounds tested hit in one or more screens of this group.
ANO1 activ – activators or potentiators of mouse TMEM16A chloride channel | AID 623877 | B-score at 10 µM | Q8BHY3 | HEK293 TMEM16A/YFP-H148Q/I152L, iodide quench fluorescence; hits give low values | 340,000 tested, 0.3% active;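 active means fluorescence-ratio B-score plate-corrected deviation score at least 3 library SD below zero, with starting fluorescence score within 5 deviations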;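 further: channel opened by trigger with iodide after compound preincubation; score built on the fluorescence ratio of max minus min over baseline; more negative score means more quench and so TMEM16A activation or potentiation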
ANO1 block – blocks the mouse calcium-activated chloride channel TMEM16A. Q8BHY3. HEK293 TMEM16A/YFP iodide influx fluorescence, ionomycin. normalized B-score (activity score, 25-100; higher = stronger inhibition) at 10 µM. 310,000 tested, 1.2% active;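 active means ratio plate-corrected score three or more library SD toward inhibition, starting fluorescence score within five deviations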;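 further: score derived from kinetic fluorescence span divided by baseline fluorescence per well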
MC4R antagonist – blocks human MC4R cAMP signaling | P32245 | MC4R-expressing cells, MTII-stimulated cAMP, LANCE TR-FRET | inhibition, % at 6.5 µM | 360,000 tested, 0.48% active;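 active means inhibition above its plate's cutoff, the mean of tested wells on that plate plus 3 SD, cut at about 29% in these data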;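 further: 0% = Melanotan II alone and 100% = Melanotan II plus saturating MCL0020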
Target sequence (P32245 whole entry, looked up): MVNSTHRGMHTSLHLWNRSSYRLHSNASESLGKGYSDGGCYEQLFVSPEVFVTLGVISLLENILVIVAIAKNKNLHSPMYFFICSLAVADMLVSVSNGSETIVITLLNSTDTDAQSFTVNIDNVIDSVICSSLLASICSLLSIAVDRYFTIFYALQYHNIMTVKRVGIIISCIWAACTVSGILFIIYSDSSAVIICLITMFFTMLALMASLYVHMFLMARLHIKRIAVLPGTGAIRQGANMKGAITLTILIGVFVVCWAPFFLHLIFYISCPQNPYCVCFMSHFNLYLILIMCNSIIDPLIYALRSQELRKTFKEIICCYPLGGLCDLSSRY
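System – human MC4R-expressing U2OS cells · Also added – Melanotan II · Dosing – one concentration, 6.5 µM nominal · Timing – 30-min compound, 1-h challenge, 1-h detection, room temperature · Measured by – Eu-cAMP/anti-cAMP TR-FRET, emission 671 nm · Replicates – singlicate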
HTR2A ag – mouse HTR2A agonism via beta-arrestin recruitment; AID 624169; 360,000 tested, 0.66% active; CHO-K1 mHTR2A beta-arrestin complementation, luminescence; percent of 30 µM serotonin response; P35363; activation, % at 7.6 µM;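 active means activation above a run cutoff, the mean activation of all tested compounds plus 3 SD, cut at about 14% in these data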;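 further: 0% = plate median of compound wells and 100% = 30 µM serotonin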
beta cell repl – MIN6 beta-cell proliferation induction; 330,000 tested, 0.29% active; AID 2380; proliferation, % at 10 µM; MIN6 cells proliferation, ATPlite luminescence, 48 h; cells starved in 0.2% serum; 100% = growth in 10% serum;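 active means compounds whose signal lies at least 3.5 SD above the mean of all wells on their plate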;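 further: 0% = DMSO-treated cells in low-serum medium and 100% = 10% serum control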
MC4R ag barr – activates human MC4R beta-arrestin recruitment; P32245; AID 540308; activation, % at 8.9 µM; U2OS MC4R beta-arrestin complementation, luminescence; percent of melanotan II response, DMSO zero; 360,000 tested, 0.98% active;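 active means activation above a per-plate cutoff, the mean activation of sample wells on that plate plus 3 SD, cut at about 8% in these data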
U2OS cAMP counter – U2OS forskolin cAMP inhibition counter-screen. parental U2OS, LANCE TR-FRET. inhibition, % at 6.5 µM. 1,600 tested, 26% active. shares compounds with MC4R antagonist;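 active means mean inhibition over triplicates above the low-control well mean plus 3 SD, set per campaign, cut at about 13% in these data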;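 further: signal is single emission at 671 nm which falls as cellular cAMP rises; 0% = forskolin-stimulated wells and 100% = buffer without forskolin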
MC4R antag conf – human MC4R cAMP antagonism confirmation. shares compounds with MC4R antagonist. MC4R-expressing cells, MTII-stimulated cAMP, TR-FRET. inhibition, % at 6.5 µM. 1,600 tested, 27% active. AID 602195; in the data active means inhibition above about 29%;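 further: 0% = agonist stimulated wells alone and 100% = agonist stimulated wells plus saturating reference antagonist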
The depositor's hits bear a star.

Results for Cc1cccc(CS(=O)(=O)c2ncc(Cl)c(C(=O)NCc3ccc4c(c3)OCO4)n2)c1 ?
ANO1 activ: inactive; ANO1 block: inactive; MC4R antagonist: 33*; HTR2A ag: -10; beta cell repl: -7; MC4R ag barr: -3; U2OS cAMP counter: 10; MC4R antag conf: 25

Results for O=C(NC(Cc1c[nH]c2ccccc12)C(=O)N/N=C/c1ccc(Cl)cc1)c1cccs1 (centres undefined) ?
ANO1 activ: inactive; ANO1 block: inactive; MC4R antagonist: 30*; HTR2A ag: -6; beta cell repl: -5; MC4R ag barr: 0; U2OS cAMP counter: 2; MC4R antag conf: 7

How did COc1ccc(CN2CCN(S(=O)(=O)c3ccc(NC(C)=O)cc3)CC2)c(OC)c1OC do in these assays?
ANO1 activ: inactive; ANO1 block: inactive; MC4R antagonist: 31*; HTR2A ag: -2; beta cell repl: 2; MC4R ag barr: 1; U2OS cAMP counter: 0; MC4R antag conf: 9

Results for CCOC(=O)Cn1c(=O)oc2cc(S(=O)(=O)N3CCc4ccccc43)ccc21 ?
ANO1 activ: inactive; ANO1 block: inactive; MC4R antagonist: 30*; HTR2A ag: 1; beta cell repl: -1; MC4R ag barr: 1; U2OS cAMP counter: 11; MC4R antag conf: 13

Results for O=C(Nc1ccc(F)cc1)c1cc(-c2ccccn2)nc2c(Cl)cccc12 ?
ANO1 activ: inactive; ANO1 block: inactive; MC4R antagonist: 30*; HTR2A ag: 2; beta cell repl: -2; MC4R ag barr: 1; U2OS cAMP counter: 35*; MC4R antag conf: 42*

What do the screens show for `Cc1cccc(NC(=O)CCN2C(=O)c3cccc([N+](=O)[O-])c3C2=O)c1`?
ANO1 activ: inactive; ANO1 block: inactive; MC4R antagonist: 31*; HTR2A ag: 9; beta cell repl: 0; MC4R ag barr: -2; U2OS cAMP counter: 16*; MC4R antag conf: 29*

Results for COc1ccc(-c2sc3cc4c(cc3c2C#Cc2ccc(N)cc2)OCO4)cc1 ?
ANO1 activ: inactive; MC4R antagonist: 20; HTR2A ag: -3; beta cell repl: -6; MC4R ag barr: -1

How did CCc1nc2ccc(C(=O)NCCCN3CCCC3=O)cn2c1N(C)C(=O)Nc1ccccc1OC do in these assays?
MC4R antagonist: 7; HTR2A ag: -1; MC4R ag barr: 3

Results for O=NN(CC(=O)NN=CC=Cc1ccccc1)CC(=O)NN=CC=Cc1ccccc1 ?
HTR2A ag: 4

Results for O=S(=O)(/C(=C/c1ccc(C(F)(F)F)cc1)c1nc2ccccc2[nH]1)c1ccccc1 ?
ANO1 activ: inactive; ANO1 block: inactive; MC4R antagonist: 35*; HTR2A ag: -9; MC4R ag barr: -2; U2OS cAMP counter: 13*; MC4R antag conf: 48*

Results for Cc1c(N)cccc1-n1cnnn1 ?
ANO1 activ: inactive; ANO1 block: inactive; MC4R antagonist: 18; HTR2A ag: 5; beta cell repl: -3; MC4R ag barr: -2

What do the screens show for `COc1ccc(-c2nc(-c3ccccc3OC)no2)cc1OC`?
ANO1 activ: inactive; ANO1 block: inactive; MC4R antagonist: -2; HTR2A ag: 0; beta cell repl: 2; MC4R ag barr: 1

How did CC(C)CNC(=O)COC(=O)c1c2c(nc3ccccc13)/C(=C\c1cccs1)CC2 do in these assays?
ANO1 activ: inactive; MC4R antagonist: 29*; HTR2A ag: -3; MC4R ag barr: 3; U2OS cAMP counter: 3; MC4R antag conf: 0

Results for CC(=O)c1cccc(NC(=O)COC(=O)c2ccccc2C)c1 ?
ANO1 activ: inactive; ANO1 block: inactive; MC4R antagonist: 38*; HTR2A ag: 7; beta cell repl: -1; MC4R ag barr: 2; U2OS cAMP counter: 1; MC4R antag conf: 2

What do the screens show for `CCc1nnc(NC(=O)CCC(=O)N2CCN(Cc3ccc(Cl)cc3)CC2)s1`?
ANO1 activ: inactive; ANO1 block: inactive; MC4R antagonist: 11; HTR2A ag: 0; beta cell repl: -3; MC4R ag barr: -1

Results for NC(=O)c1cccc2ccccc12 ?
ANO1 activ: inactive; ANO1 block: inactive; MC4R antagonist: 32*; HTR2A ag: 3; beta cell repl: -3; MC4R ag barr: -1; U2OS cAMP counter: 2; MC4R antag conf: -8

What do the screens show for `COc1ccc([C@H]2CC(=O)C[C@@H](CCn3cc(C)nn3)O2)cc1`?
HTR2A ag: 0

How did Cc1csc2c(=O)sc(NC(=O)c3ccco3)nc12 do in these assays?
ANO1 activ: inactive; ANO1 block: inactive; MC4R antagonist: -3; HTR2A ag: -2; beta cell repl: 1; MC4R ag barr: -1

How did CN(C)c1ccnc(Nc2ccc(O)cc2)c1C#N do in these assays?
ANO1 activ: inactive; ANO1 block: inactive; MC4R antagonist: 29*; HTR2A ag: 7; beta cell repl: 0; MC4R ag barr: 1; U2OS cAMP counter: -1; MC4R antag conf: 3

Results for CC(=O)c1cccc(S(=O)(=O)N2CCC(C(=O)OC3CCOC3=O)CC2)c1 (centres undefined) ?
ANO1 activ: inactive; MC4R antagonist: 40*; HTR2A ag: 4; beta cell repl: -1; MC4R ag barr: -1; U2OS cAMP counter: 19*; MC4R antag conf: 57*

What do the screens show for `O=C(Nc1ccncc1)c1cc(C2CCCCN2C(=O)CCc2ccccc2)on1` (centres undefined)?
MC4R antagonist: 2; HTR2A ag: -3; MC4R ag barr: -2

Results for CCCc1cc(C(=O)Nc2cccc3ccccc23)n(C)n1 ?
ANO1 activ: inactive; ANO1 block: inactive; MC4R antagonist: 17; HTR2A ag: -4; beta cell repl: 0; MC4R ag barr: 0
